In the library only some 3.5% were active in any assay of this set; here they are far more common.
RGS4 block: inhibitors of human RGS4 | AID 463165 | actives 0.45% (n = 310,000) | HEK293 M3R/RGS4 inducible, Fluo-4 calcium flux; active compounds read high; triggered by carbachol at its EC20 | B-score at 10 µM;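 active = B-score, a plate-corrected calcium signal, over three deviations above library mean, with baseline fluorescence within five deviations of library mean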;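 note: RGS4 expression induced by doxycycline in cells with stable M3 receptor; B-score is computed from the integrated fluorescence ratio over baseline after carbachol; higher B-score means a larger calcium signal and so more RGS4 inhibition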
Target sequence (P49798 whole entry, looked up): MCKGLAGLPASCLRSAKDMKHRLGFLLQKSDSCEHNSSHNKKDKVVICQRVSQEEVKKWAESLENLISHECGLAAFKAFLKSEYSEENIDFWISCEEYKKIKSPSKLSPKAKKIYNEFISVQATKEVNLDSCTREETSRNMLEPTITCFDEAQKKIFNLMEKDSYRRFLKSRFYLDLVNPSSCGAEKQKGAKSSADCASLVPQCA
RGS4 act: RGS4 potentiation or activation. HEK293 M3R/inducible RGS4, carbachol calcium flux Fluo4; active compounds read low. B-score at 10 µM. actives 0.92% (n = 310,000);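 active = B-score of the integrated calcium signal more than 4 SD below the library mean, with starting fluorescence not abnormally high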;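 note: negative B-score means reduced calcium response which marks RGS4 activation or potentiation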
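Assay system: Inducible-RGS4 HEK293 cells carrying M3 receptor | Schedule: Compound preincubation 20 min at room temperature before agonist | Signal: Kinetic calcium fluorescence imaging with Fluo4-AM dye, 2 µM | Read-out basis: B score from integrated fluorescence ratio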
MrgX1 PAM: human MrgX1 positive allosteric modulation, primary screen; Q96LB2; MrgX1-HEK293, Fluo-4 calcium flux, FDSS; active compounds read high; B-score at 10 µM; actives 0.63% (n = 310,000);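 active = plate-corrected calcium response at least 3 library SD above typical, normal starting fluorescence, not activating the receptor alone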;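 note: compound read alongside a low EC10 to EC30 dose of BAM8-22 agonist; peak minus trough fluorescence over baseline measured at the second addition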
MrgX1 antag: blocks BAM8-22 activation of human MrgX1 receptor; MRGX1-HEK293 calcium flux, Fluo-4, BAM8-22 antagonism; active compounds read low; actives 1.3% (n = 310,000); Q96LB2; B-score at 10 µM;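 active = calcium-response B-score plate-corrected more than 3 library SD below zero, starting fluorescence within 5 deviations, no agonist response on first addition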;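 note: peak minus trough fluorescence over baseline after final BAM8-22 challenge near maximal dose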
MrgX1 agonist: human MrgX1 receptor agonism, primary screen; Q96LB2; MrgX1-HEK293 cells, Fluo-4 calcium fluorescence, agonist mode; active compounds read high; B-score at 10 µM; actives 0.44% (n = 310,000);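 active = calcium response B-score plate-corrected fluorescence ratio at least 3 library SD, with starting fluorescence B-score inside 5 SD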
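times = overnight plating, then 30 min 37 °C plus 30 min room-temperature dye loading | assay system = stable human MrgX1 HEK293 cell line | input = fifteen thousand cells per well | signal = kinetic calcium dye fluorescence, Fluo-4 NW | dosing = compound delivered in addition one of three | read-out = B-scored fluorescence response ratio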
RGS4 inh valid: RGS4 inhibitor validation | shares compounds with RGS4 block | HEK293 M3R/RGS4, carbachol calcium Fluo-4 fluorescence; carbachol added at its EC20; 0 = buffer wells, 100 = carbachol control | calcium response, % at 10 µM | actives 65% (n = 1,700) | AID 492999;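 active = duplicate-averaged calcium response above the buffer-only control mean plus 5 SD of those controls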;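 note: integrated fluorescence ratio F max minus min over baseline F0; higher response in RGS4-induced cells means RGS4 inhibition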
RGS4 uninduced: counter-screen for RGS4 inhibitors: effect in non-induced cells; shares compounds with RGS4 block; HEK293 M3R non-induced, carbachol calcium Fluo-4; submaximal (EC20) carbachol stimulus; buffer wells 0%, carbachol control wells 100%; activity (percent), % at 10 µM; actives 20% (n = 1,900); AID 493000; call rule not given here;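 note: RGS4 induction absent so cells express M3R without RGS4; higher means more calcium signal and flags a non-specific hit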
RGS4 inh ctr2: signal in non-induced cells without carbachol, RGS4 inhibitor counter-screen. HEK293 M3R/RGS4 non-induced, Fluo-4 calcium, no carbachol; normalised: buffer wells 0%, carbachol wells 100%. calcium response (agonist-mode artifact), % at 10 µM. actives 22% (n = 1,900). shares compounds with RGS4 block;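 active = duplicate-averaged calcium rise in uninduced cells above buffer wells' mean plus 5 SD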
Numbers without * were called inactive; i = inactive; . = no result given.

SMILES	RGS4 block	RGS4 act	MrgX1 PAM	MrgX1 antag	MrgX1 agonist	RGS4 inh valid	RGS4 uninduced	RGS4 inh ctr2
COc1cc(/C=C2/C(=O)NN(c3ccc(F)cc3)C2=O)cc(Cl)c1O	6.2*	i	i	i	30*	14%*	35%*	18%*
O=c1c2ccccc2nc2c3ccccc3c(NCc3cccnc3)nn12	i	i	i	i	i	.	.	.
CCOc1ccc(S(=O)(=O)N2CCC(C(=O)NC3CC3)CC2)cc1Cl	i	i	i	i	i	.	.	.
CCn1c(=O)c2cc(C(=O)N(C)c3cc(C)ccc3OC)sc2c2ccccc21	6*	i	i	i	i	30%*	60%*	i
O=C(Cn1cnc2ccccc2c1=O)NC1CCS(=O)(=O)C1 (stereo unspecified)	i	i	i	i	i	.	.	.
O=C(CC1C(=O)NCCN1C(=O)c1ccc(Cl)cc1)Nc1ccc(F)cc1 (stereo unspecified)	i	i	i	i	i	i	i	i
CC1=CC(=C(C#N)C#N)c2ccccc2N1C	i	i	i	i	i	.	.	.
CC(OC(=O)c1ccc(NS(=O)(=O)c2ccc3[nH]c(=O)[nH]c3c2)cc1)C(=O)Nc1ccc(Cl)cc1 (stereo unspecified)	i	i	i	i	i	i	i	i
COCCCN(C(=O)c1ccccc1F)c1nc(-c2ccc(OC)cc2)cs1	i	i	i	i	i	.	.	.
COc1ccc(N2C(=O)CSC2c2ccccc2F)c(OC)c1 (stereo unspecified)	i	i	i	i	i	.	.	.
O=C(c1ccc2c(c1)OCCO2)N1CCN(Cc2ccccc2)CC1	i	i	i	i	i	.	.	.
Cc1c(Cl)ccc2c(C(=O)O)cc(-c3ccccc3)nc12	5.8*	i	i	i	i	22%*	40%*	i
O=C(Cc1ccccc1)N1CCN=C1SCc1cccc([N+](=O)[O-])c1	i	i	i	i	i	.	.	.
Cc1cc(C)nc(S/C=C/C(=O)c2ccc(F)cc2)n1	i	i	i	i	i	.	.	.
CCOC(=O)C1CCN(CC(=O)c2c(C)n(C)c3ccc(OC)cc23)CC1	4.9*	i	i	i	i	13%*	i	i
Cc1ccc(C2C(C#N)=C(N)Oc3cc(C)oc(=O)c32)o1 (stereo unspecified)	7.3*	i	i	i	i	22%*	i	i
O=C1C(Cl)=C(N2CCC(C(=O)O)CC2)C(=O)c2ccccc21	8.8*	i	15*	i	i	39%*	i	i
O=c1cc(CN2CC(O)Cc3ccc4ccccc4c32)nc2sccn12 (stereo unspecified)	6*	i	i	i	i	20%*	i	i
Cc1cc2cc(C(c3nnnn3Cc3ccco3)N3CCc4ccccc43)c(=O)[nH]c2cc1C (stereo unspecified)	5.3*	i	i	i	i	13%*	i	i
Cc1sc2nc(CN(Cc3ccccc3)C(=O)NC3CCCCC3)[nH]c(=O)c2c1C	5.1*	i	i	i	i	i	i	i
Cc1nc(NC(=O)c2ccccc2)sc1-c1csc(Nc2cccc(F)c2)n1	i	i	i	i	i	.	.	.
O=C(/C=C/c1ccoc1)c1ccccc1O	i	i	i	i	i	.	.	.
